Compound activity from PubChem BioAssay.
Sampled rows, rich in hits. Any-hit rate of the full collection: about 2.3%.
SR-BI DiI-HDL act: activators of SR-BI mediated DiI-HDL uptake, primary screen, ldlA[mSR-BI] CHO cells, DiI fluorescence. activation, % at 12.5 µM. 320,000 tested, 0.096% active. 3 h; 100 = double the neutral-control signal;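 active means mean replicate activation of at least 60% and every replicate at or above 60%; inconclusive means mean or all-replicate condition met, but not both; inactive means mean below 60% and not all replicates reaching 60%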;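 further: 0% = median plate neutral-control signal and 100% = twice that signal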
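System: LDL receptor-deficient CHO ldlA cells overexpressing murine SR-BI | Timing: 3 h uptake period with compound, 37 °C | Medium: HEPES-buffered (25 mM, pH 7.4) F12 plus 0.5% BSA | Dosing: Single-point compound dose | Signal: Bottom-read fluorescence, 550/595 nm | Read-out: Retained DiI signal reflecting DiI-HDL uptake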
CAL PDZ FP-1: untagged CAL PDZ binding inhibitors, primary screen, biochemical, fluorescence polarization, HTS. 300,000 tested, 0.92% active. inhibition, % at 24.9 µM. Golgi-associated PDZ and coiled-coil motif-containing protein (Homo sapiens), Q9HD26. purified CAL PDZ, TMR-peptide fluorescence polarization, 1 h;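 active means mean inhibition of at least 30% with at least half of replicates also reaching 30%; inconclusive means no clear call, values can overlap the other calls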;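 further: 0% = DMSO neutral control and 100% = excess unlabeled competitor peptide PRC23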
ATG4B inh: ATG4B protease inhibitors, primary screen, biochemical, fluorescence, uHTS; Cysteine protease ATG4B (Homo sapiens), Q9Y4P1; ATG4B cleavage of LC3-PLA2, NBD-HPC fluorescence, 1 h; inhibition, % at 8.33 µM; 340,000 tested, 0.51% active; AID 504462, 2011; in the data active means inhibition above about 40%
CAL PDZ FP-2: CAL PDZ peptide-binding inhibitors, primary screen, biochemical, fluorescence polarization, Cer-tagged CAL PDZ, HTS | Golgi-associated PDZ and coiled-coil motif-containing protein (Homo sapiens), Q9HD26 | 330,000 tested, 0.02% active | purified CAL PDZ, TMR-peptide fluorescence polarization, 1 h | inhibition, % at 20 µM | AID 504414, 2011;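 active means highest replicate inhibition of at least 40%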;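 further: plate controls were DMSO neutral control wells for no effect and unlabeled competitor peptide control wells for full effect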
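Test system: purified CerCALP PDZ construct; Compound dosing: one concentration, 20 µM compound; Also added: TMR-labelled reporter peptide T*-PRC34 bound in PDZ groove; Read-out: inhibition from polarization loss; Controls: unlabelled peptide and DMSO controls; Signal: FP readout, S and P plane fluorescence; Incubation: 1 h at RT.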
SR-BI DiI inh: inhibitors of SR-BI mediated HDL lipid uptake, primary screen, ldlA[mSR-BI] cells, fluorescence, single point; Scavenger receptor class B member 1 (Mus musculus), Q61009; inhibition, % at 12.5 µM; 320,000 tested, 0.96% active; AID 488896, 2010; ldlA[mSR-BI] CHO cells, DiI-HDL uptake fluorescence, 3 h;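 active means mean replicate inhibition of at least 70% and a set share of replicates each scoring 70 or more; inconclusive means meets just one of the two criteria; inactive means fails both criteria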;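 further: 0% = median of neutral control wells and 100% = median of positive control wells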
Target sequence (Q61009 whole entry, looked up): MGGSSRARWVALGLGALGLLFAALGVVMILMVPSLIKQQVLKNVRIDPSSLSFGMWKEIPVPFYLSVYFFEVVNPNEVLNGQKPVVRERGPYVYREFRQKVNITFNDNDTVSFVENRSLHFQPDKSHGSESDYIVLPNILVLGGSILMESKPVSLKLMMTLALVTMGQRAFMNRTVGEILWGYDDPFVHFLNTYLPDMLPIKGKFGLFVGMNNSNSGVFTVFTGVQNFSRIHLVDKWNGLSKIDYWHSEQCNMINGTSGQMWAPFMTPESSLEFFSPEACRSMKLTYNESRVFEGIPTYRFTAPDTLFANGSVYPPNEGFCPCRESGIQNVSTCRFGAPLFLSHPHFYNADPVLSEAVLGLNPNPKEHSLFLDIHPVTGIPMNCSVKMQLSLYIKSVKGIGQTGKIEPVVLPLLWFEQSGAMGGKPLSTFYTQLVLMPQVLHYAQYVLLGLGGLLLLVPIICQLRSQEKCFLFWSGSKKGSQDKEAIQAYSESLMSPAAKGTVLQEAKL
DiI quench: quenches DiI-HDL fluorescence, an SR-BI assay artifact. AC50, µM (highest dose often 35 µM), for the others: at the highest dose activity change, negative = quenching. 470 tested, 20% active. cell-free DiI-HDL fluorescence quenching, 30 min. shares compounds with SR-BI DiI inh;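 active means quenching, a falling signal, with AC50 below a set limit tied to the top valid dose, actives reach about 32 µM in these data; inconclusive means no clear call, values can overlap the other calls; inactive means rising signal, and the rest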
An asterisk follows results filed as active; ? = inconclusive; . = not tested or not shown.

SMILES	SR-BI DiI-HDL act	CAL PDZ FP-1	ATG4B inh	CAL PDZ FP-2	SR-BI DiI inh	DiI quench
O=C(CCCn1cc([N+](=O)[O-])cn1)Nc1cccnc1	16.6	-3.1	-3.6	0.7	-16.6	.
CC(=O)Nc1c(I)c(C(=O)N[C@H]2C(O)O[C@H](CO)[C@@H](O)[C@@H]2O)c(I)c(N(C)C(C)=O)c1I (some centres not stated)	1.2	-2.3	-2.0	0.1	-1.2	-1.1%
CCOC(=O)C1=C(CNCCOc2ccc(OC)cc2)NC(=O)NC1c1ccc2c(c1)OCO2 (configuration not stated)	-71.9	-2.1	2.6	0.0	?	-3.9%
c1ccc(COn2c(-c3ccccc3)nc3c2CCc2nonc2-3)cc1	-70.5	-2.7	4.0	-0.5	?	0.8%
Nc1nc(-c2ccccc2)c(N=Nc2ccccc2Cl)s1	-88.3	3.4	1.4	-0.3	88.3*	.
CCOC(=O)C1=NOC(CNC(=O)c2c(-c3ccccc3Cl)noc2C)C1 (configuration not stated)	4.3	-6.6	8.5	0.1	-4.3	.
COc1ccc(-c2csc(Nc3ccccc3)n2)cc1	-73.4	3.2	7.6	0.8	73.4*	.
CC1=C(/C=C/C(C)=N\NC(=O)c2ccncc2)C(C)(C)CCC1	-87.1	-1.4	-3.1	0.1	87.1*	.
COc1ccc(CCC(=O)Nc2ccc(-c3noc(-c4ccc(OC)c(OC)c4)n3)cc2)cc1	-101.0	-8.4	-11.8	-0.2	101.0*	-4.8%
CCC(C)c1ccccc1N1CC(C(=O)N2CCN(S(=O)(=O)c3ccccc3Br)CC2)CC1=O (configuration not stated)	-78.1	-2.6	-11.2	-1.9	78.1*	-0.8%
Cc1cccc(-n2ccnc2SCC(=O)Nc2cccc(S(=O)(=O)NC3=NCCC3)c2)c1C	-18.6	.	-14.6	-0.1	18.6	.
CCOc1ccc(NC(=O)c2ccc(N3CC4CC(C3)c3cccc(=O)n3C4)c(NC(=O)c3ccncc3)c2)cc1 (configuration not stated)	-3.5	1.8	-10.3	-4.0	3.5	.
COc1ccc(S(=O)(=O)N(C)C[C@H]2Oc3ccc(NC(=O)NC4CCCCC4)cc3C(=O)N([C@H](C)CO)C[C@@H]2C)cc1	-9.9	2.4	28.7	-1.2	9.9	.
c1cc2c(cc1-n1cnnn1)OCO2	10.4	-2.6	-8.0	-2.8	-10.4	.
COc1ccc(CC(=O)NCC(=O)Nc2ccccc2Br)cc1	.	-2.0	-7.8	-2.9	.	.
CCOC(=O)Nc1ccc2c(c1)N(C(=O)C(C)N1CCCC1)c1ccccc1CC2 (configuration not stated)	16.3	10.7	-1.6	-0.2	-16.3	-0.8%
CC(C)=CCc1c2c(c3occ(-c4ccc(O)c(O)c4)c(=O)c3c1O)C=CC(C)(C)O2	-130.9	-2.0	9.5	-2.6	130.9*	0.809µM*
Cc1ccc2occ(/C=N/NC(=O)[C@@H](N)Cc3ccccc3)c(=O)c2c1	9.9	1.6	9.7	0.2	-9.9	.
Nc1nc(=S)c2[nH]cnc2[nH]1	-6.5	5.1	-5.1	-0.3	6.5	.
Cc1noc(C)c1NC(=O)Nc1ccc2c(c1)CC(=O)N([C@@H](C)CO)C[C@@H](C)[C@@H](CN(C)C(=O)Nc1cccc3ccccc13)O2	-8.6	-4.8	-1.2	-0.7	8.6	.
CC(C)(C)c1ccc(OCc2ccc(C(=O)N/N=C/c3ccc(O)c(O)c3)cc2)cc1	-107.3	3.0	6.0	-0.1	107.3*	.
CCCCCN1CC(=O)N2[C@@H](Cc3c([nH]c4ccccc34)C2(C)C)C1=O	-35.9	-0.6	-5.0	-0.7	35.9	.
Cc1ccc(C)c(NC(=O)CN(C)C(=O)c2ccc3c(=O)n4c(nc3c2)CCC4)c1	5.7	49.0*	-2.7	-0.9	-5.7	.
Cc1ccc(NC(=O)CSc2nnc([C@H](C)NC(=O)OC(C)(C)C)o2)c(C)c1	-73.0	.	-1.7	-2.9	73.0*	0.2%
CCCCn1c(N)c(N(C(=O)CSc2nncn2-c2ccccc2C)C2CCCC2)c(=O)[nH]c1=O	15.9	.	-3.6	1.0	-15.9	.
SMILES	SR-BI DiI-HDL act	CAL PDZ FP-1	ATG4B inh	CAL PDZ FP-2	SR-BI DiI inh	DiI quench
Cc1ccc(NC(=O)C2SC(=Nc3ccccc3)C(C(=O)Nc3ccc(Cl)cc3)=C2N)cc1 (configuration not stated)	-44.8	5.7	-4.6	-0.4	44.8	.
O=C(CNCCc1ccccc1)N1CCc2ccccc2C1	8.7	44.9*	-1.6	-1.2	-8.7	.
CCOc1ccc(NC(=O)CN(C)C(=O)c2c(-c3ccccc3Cl)noc2C)cc1OCC	-64.5	.	-5.4	-0.3	64.5	.
Cc1c(Cl)cccc1NC(=O)C1CCN(S(C)(=O)=O)CC1	29.8	-1.2	5.1	-1.2	-29.8	.
COc1ccc(OC)c(NC(=O)c2ccc3c(c2)OCO3)c1	-27.8	-1.5	5.5	-1.0	27.8	.
Cc1ccc(-n2nc3c(N4CCC(C(=O)NCc5ccccc5C)CC4)nnc(C)c3c2C)cc1	-31.9	-1.6	54.1*	-2.8	31.9	.
COc1ccc(CN(C)C(=O)c2cccc(S(=O)(=O)N3CCCc4ccccc43)c2)c(OC)c1OC	-12.0	-0.9	-18.6	0.2	12.0	.
O=C1c2cccc(OCc3ccc(F)cc3)c2CCN1Cc1ccccc1	-25.4	6.6	-0.6	-1.0	25.4	.
O=C(CN1C(=O)/C(=C\c2ccco2)SC1=S)Nc1ccc(O)cc1C(=O)O	7.9	-4.1	39.6	-2.7	-7.9	.
O=C(CCc1ccccc1)Nc1ccc(NC(=O)c2ccco2)cc1	-13.6	-2.1	-7.4	-2.4	13.6	.
CCc1cc2c(=O)c(-c3ccc4c(c3)OCCO4)coc2cc1OS(C)(=O)=O	-74.6	-6.3	-15.6	-2.7	74.6*	-0.6%
CCN(C(=O)COC(=O)CCn1c(C)csc1=O)c1c(N)n(Cc2ccccc2)c(=O)[nH]c1=O	18.2	-0.1	-2.6	0.4	-18.2	.
Cc1ccc(OCCCn2ccnc2)c(Br)c1	-7.0	-1.6	6.6	0.1	7.0	.
Cc1cccc(-c2ccc3c(c2)C2CC3CCN2C(=O)OCc2ccccc2)c1 (configuration not stated)	-84.7	-4.5	6.0	0.1	84.7*	-1.6%
